Activity calls are given as the source filed them. No cut-off for these calls is given here.

For data set [1], the system named is MDA-MB-468. The experiment in a line: Antiproliferative activity against human MDA-MB-468 cells measured after 7 days by Celltiter-glo assay. Conditions: MDA-MB-468, 168 h. It counts as functional, cell-based. The gist of the method: (§1)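 Cells maintained in RPMI1640 with 10% FBS at 37 °C, 5% CO2. Seeded the day before dosing, grown 12 h, then exposed to graded compound concentrations for 7 days. CellTiter-Glo reagent added, 10 min at room temperature, luminescence read. Inhibition % = (1-(RLU compound - RLU blank)/(RLU DMSO - RLU blank))×100. IC50 from nonlinear regression, normalized dose-response fit.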

Data set [2] deals with MDA-MB-468. The experiment in a line: Inhibition of PI3K in human MDA-MB-468 cells assessed as reduction in RAD51 foci formation at 1 uM measured after 72 hrs by DAPI staining based immunofluorescence microscopic analysis. It counts as cell-based. Put shortly: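 RAD51 foci in MDA-MB-468 cells on coverslips after 72 h drug exposure. Cells fixed (3% formaldehyde), permeabilized (0.1% Triton X-100), blocked in 10% FBS/PBS, incubated overnight at 4 °C with rabbit anti-RAD51 polyclonal, then secondary antibody plus DAPI. Foci and percent positive cells (>5 foci per cell) counted from about 200 cells. Mean ± SD of three independent experiments.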

The subject of data set [3] is MDA-MB-468. The experiment in a line: Induction of apoptosis in human MDA-MB-468 cells assessed as early apoptotic cells at 1 uM measured after 72 hrs by Annexin V-FITC/propidium iodide staining based flow cytometry (reference value: 3.88%). The class given is functional. For orientation: Flow cytometry measures light scatter and fluorescence of single cells or particles in a stream.

For data set [4], the system named is MDA-MB-468. The experiment in a line: Induction of apoptosis in human MDA-MB-468 cells assessed as viable cells at 1 uM measured after 72 hrs by Annexin V-FITC/propidium iodide staining based flow cytometry (reference value: 95.2%). The note with it: MDA-MB-468, 72 h, read-out: Activity. It counts as functional.
For the next data set, the system named is CAKI-1. The experiment in a line: Antiproliferative activity against human CAKI-1 cells measured after 7 days by Celltiter-glo assay. The class given is functional, cell-based. Conditions: CAKI-1, 168 h. The gist of the method:
as §1
(In general: Cellular ATP, detected with luciferase, serves as a proxy for viable cell number.)

The test system of data set [5] is MDA-MB-468. The experiment in a line: Induction of apoptosis in human MDA-MB-468 cells assessed as late apoptotic cells at 1 uM measured after 72 hrs by Annexin V-FITC/propidium iodide staining based flow cytometry (reference value: 0.78%). It counts as functional.
A further data set concerns HCT-116. Description: Antiproliferative activity against human HCT116 cells measured after 7 days by Celltiter-glo assay. The class given is functional, cell-based. Conditions: HCT-116, 168 h. The gist of the method: as §1
A short description of data set [6]: Toxicity in BALB/c mouse xenografted with human MDA-MB-468 cells assessed as mortality at 27.5 mg/kg, ip administered every 2 days for 34 days. Conditions: in vivo. The class given is organism-based. Put shortly:
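Nude mice bearing subcutaneous right-flank MDA-MB-468 tumours (2 × 10^6 exponential-phase cells implanted). Randomised at about 100 mm³ tumour volume; 6 mice per group. Dosed ip every 2 days for 34 days. Vehicle controls received PBS with 5% DMSO. Body weight and tumour size recorded every 2 days; tumour volume calculated as ab²/2 from caliper diameters.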
For orientation: In xenograft studies the graft and the host belong to different species.

In a further data set the test system is HCC1937. Description: Antiproliferative activity against human HCC1937 cells measured after 7 days by Celltiter-glo assay. The class given is functional, cell-based. The note with it: HCC1937, 168 h. Put shortly: as §1
The next data set relates to MDA-MB-231. Description: Antiproliferative activity against human MDA-MB-231 cells measured after 7 days by Celltiter-glo assay. It counts as functional, cell-based. The note with it: MDA-MB-231, 168 h. The gist of the method: as §1
The test system of the next data set is DU-145. The experiment in a line: Antiproliferative activity against human DU145 cells measured after 7 days by Celltiter-glo assay. It counts as functional, cell-based. Conditions: DU-145, 168 h. The gist of the method:
as §1

The next data set has as its system A549. Description: Antiproliferative activity against human A549 cells measured after 7 days by Celltiter-glo assay. The class given is functional, cell-based. Conditions: A549, 168 h. The gist of the method: as §1
Data set [7] deals with MDA-MB-468. The experiment in a line: Induction of DNA damage in human MDA-MB-468 cells at 1 uM measured after 72 hrs by comet assay. The class given is functional, cell-based. The gist of the method: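 MDA-MB-468 cells treated for 72 h, harvested and run in a neutral comet assay. Ethidium bromide staining after electrophoresis. About 200 cell images per group analysed with CASP. DNA damage scored as tail intensity (percentage DNA in tail) and olive tail moment. Mean ± SD of three independent experiments.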

The subject of data set [8] is MDA-MB-468. The experiment in a line: Inhibition of PI3K in human MDA-MB-468 cells assessed as reduction in BRCA1 mRNA level at 1 uM by Trizol reagent-based RT-PCR analysis. The class given is cell-based. The gist of the method: (§2)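 Total RNA from treated MDA-MB-468 cells extracted with TRIzol. BRCA1 or BRCA2 mRNA quantified by real-time PCR with GAPDH as internal control. Results given as fold change relative to the internal control. Mean ± SD of three independent experiments.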

Data set [9] has as its system MDA-MB-468. Description: Antitumor activity against human MDA-MB-468 cells xenografted in BALB/c mouse assessed as tumor growth inhibition at 27.5 mg/kg, ip administered every 2 days for 34 days and measured at 2 days interval during compound dosing relative to control. It counts as functional. Conditions: MDA-MB-468, ip, read-out: TGI.
Data set [10] has as its system MDA-MB-468. Description: Induction of apoptosis in human MDA-MB-468 cells assessed as necrotic cells at 1 uM measured after 72 hrs by Annexin V-FITC/propidium iodide staining based flow cytometry (reference value: 0.13%). The class given is functional.
Data set [11] deals with MDA-MB-468. Description: Inhibition of PI3K in human MDA-MB-468 cells assessed as reduction in BRCA2 mRNA level at 1 uM by Trizol reagent-based RT-PCR analysis. It counts as cell-based. The gist of the method:
as §2

The subject of the next data set is Ramos. Description: Antiproliferative activity against human Ramos cells measured after 7 days by Celltiter-glo assay. It counts as functional, cell-based. The note with it: 168 h. Put shortly: as §1
A further data set relates to SW-620. Description: Antiproliferative activity against human SW620 cells measured after 7 days by Celltiter-glo assay. It counts as functional, cell-based. The note with it: SW-620, 168 h. Put shortly: as §1
The test system of another data set is A2780. Description: Antiproliferative activity against human A2780 cells measured after 7 days by Celltiter-glo assay. Conditions: A2780, 168 h. The class given is functional, cell-based. Put shortly:
as §1

The next data set has as its system BXPC-3. The experiment in a line: Antiproliferative activity against human BxPC3 cells measured after 7 days by Celltiter-glo assay. It counts as functional, cell-based. The note with it: BXPC-3, 168 h. The gist of the method:
as §1

A further data set relates to Jurkat. Description: Antiproliferative activity against human Jurkat cells measured after 7 days by Celltiter-glo assay. The class given is functional, cell-based. The note with it: 168 h. The gist of the method: as §1
The test system of data set [12] is Mus musculus. The experiment in a line: In vivo inhibition of PI3K in BALB/c mouse xenografted with human MDA-MB-468 cells assessed as reduction in BRCA2 expression at 50 mg/kg, ip administered every 2 days for 34 days measured post-last dose by Western blot analysis. It counts as functional, organism-based.
The subject of data set [13] is MDA-MB-468. Description: Induction of apoptosis in human MDA-MB-468 cells assessed as increase in cleaved PARP level at 1 uM […] by Western blot analysis. It counts as functional, cell-based.
For data set [14], the system named is MDA-MB-468. Description: Potency index, ratio of BKM120 IC50 to test compound IC50 for antiproliferative activity against human MDA-MB-468 cells. It counts as functional.
The test system of data set [15] is MDA-MB-468. The experiment in a line: Inhibition of PI3K in human MDA-MB-468 cells assessed as reduction in pS6 phosphorylation at S240 residue at 1 uM measured after 6 to 72 hrs by Western blot analysis. The class given is cell-based. Put shortly: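 MDA-MB-468 cells seeded overnight, then exposed for 6 h; control medium contained 1‰ DMSO. Lysates run on 8–12% SDS-PAGE and transferred to PVDF. Blots blocked in 5% BSA/TBST and probed for pAKT-Ser473/total AKT or pS6-Ser240/total S6, with β-actin as loading control. HRP secondary with ECL detection; bands quantified by densitometry. Three independent experiments.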

Data set [16] deals with Mus musculus. The experiment in a line: In vivo activation of ETS1 in BALB/c mouse xenografted with human MDA-MB-468 cells assessed as increase in ETS1 phosphorylation at Thr38 residue at 50 mg/kg, ip administered every 2 days for 34 days measured post-last dose by Western blot analysis. It counts as functional, organism-based.

As to `Nc1cc(C(F)(F)F)c(-c2cc(N3CCOCC3)nc(N3CCOCC3)n2)cn1` [BUPARLISIB], the IC50 (commonly the concentration at which inhibition is half-maximal) in the data set with MDA-MB-468 [1] was 3.98 µM; with CAKI-1, 2.75 µM; in the data set on HCT-116, 3.63 µM; with HCC1937, 6.31 µM; in the data set on MDA-MB-231, 6.03 µM; with DU-145, 3.8 µM. For the same molecule, the IC50 in the data set with A549 was 1.7 µM; in the data set on Ramos, 3.63 µM; in the data set with SW-620, 5.13 µM; in the data set with A2780, 0.417 µM; with BXPC-3 it was 4.07 µM; in the data set on Jurkat it was 1.41 µM. For the same molecule, the inhibition result in the data set on MDA-MB-468 [2], in the data set with MDA-MB-468 [8] and in the data set with MDA-MB-468 [11] was “Active” throughout. Further, the Activity in the data set on MDA-MB-468 [3] is reported as 6.13%; with MDA-MB-468 [5], 1.82%; in data set [6], “Non-Toxic”; with MDA-MB-468 [10], 0.16%. Besides, in the data set with MDA-MB-468 [4], the viability at 1 µM was 91.9%. Besides, the result in the data set on MDA-MB-468 [7] was Active. The inhibition in vivo at 27.5 mg/kg with MDA-MB-468 [9] amounted to 33.4%.
For the molecule `Nc1cc(C(F)(F)F)c(-c2nc3c(c(N4CCOCC4)n2)CCN(C(=O)c2cc(Cc4n[nH]c(=O)c5ccccc45)ccc2F)C3)cn1`, the inhibition entry in the data set on Mus musculus [12], with MDA-MB-468 [2], with MDA-MB-468 [15], in the data set with MDA-MB-468 [8] and in the data set with MDA-MB-468 [11] was “Active” throughout. Moreover, the IC50 with MDA-MB-468 [1] is 0.977 µM; in the data set with CAKI-1 it was 0.955 µM; in the data set on HCT-116, 0.871 µM; with HCC1937, 1.05 µM; in the data set on MDA-MB-231 it was 1 µM; with DU-145, 0.891 µM. The IC50 in the data set on A549 was 0.537 µM; with Ramos, 1.07 µM; with SW-620, 2.82 µM; with A2780, 0.398 µM; in the data set on BXPC-3, 1.07 µM; in the data set on Jurkat, 0.933 µM. Besides, the result in the data set on MDA-MB-468 [13], with MDA-MB-468 [7] and with Mus musculus [16] was Active. For the same molecule, the results for the Activity in the data set with MDA-MB-468 [3], in the data set on MDA-MB-468 [5] and in the data set on MDA-MB-468 [10] were 21.9%, 21% and 1.44%, respectively. In addition, the viability at 1 µM in the data set on MDA-MB-468 [4] is 55.7%. The “Ratio IC50” value with MDA-MB-468 [14] is “>=4”.

The values above are taken from ChEMBL document CHEMBL4376860, “Discovery of Novel Dual Poly(ADP-ribose)polymerase and Phosphoinositide 3-Kinase Inhibitors as a Promising Strategy for Cancer Therapy” (J Med Chem, 2020).
